According to ChEMBL document CHEMBL1122137, “Antiinflammatory properties of 8-aryl-5-isopropyl-2H-1,3-dioxolo[4,5-g]quinazolin-6(5H)-ones and -thiones” (1982):

How the values were obtained:
Format in all cases: functional
Rattus norvegicus [1] = experiment: Inhibition of carrageenan edema in rats was determined after peroral administration of 100 mg/kg; details: route oral
Method in brief: (§1)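 Male Wistar rats (150–175 g) dosed orally, in mg/kg, as a suspension in 0.5% carboxymethylcellulose (1 mL/kg), 1 h before subplantar injection of 0.1 mL of 1% Type 402 carrageenin. Paw edema measured by electronic plethysmography at 3 h. Swelling (3 h minus 0 h) per rat; treated-group mean expressed as percent of vehicle-control mean.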

Rattus norvegicus [2] = experiment: Nonnarcotic analgesic effect was determined after peroral administration in rats; details: po, read-out: MED
Rattus norvegicus [3] = experiment: Inhibition of carrageenan edema in adrenalectomized rats was determined after peroral administration; details: po
Method in brief: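 Carrageenin paw edema run as in intact rats, but male Wistar rats were bilaterally adrenalectomized under ether and allowed 7 days to recover. They drank 1.0% NaCl plus 2.5% dextrose and ate standard chow. Oral dosing in 0.5% CMC 1 h before subplantar 1% carrageenin. Plethysmographic swelling at 3 h, as percent of vehicle-treated controls.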

Rattus norvegicus [4] = organism: Rattus norvegicus; experiment: Inhibition of the development of adjuvant-induced polyarthritis in rats was determined
Rattus norvegicus [5] = experiment: Inhibition of carrageenan edema in normal rats was determined after peroral administration; details: po; method in brief: as §1
Rattus norvegicus [6] = experiment: Bronchoconstrictor effect of bradykinin was determined after intravenous administration in rats.
Rattus norvegicus [7] = experiment: Nonnarcotic analgesic effect was determined after peroral administration in rats.; details: po, read-out: MED
Rattus norvegicus [8] = experiment: Bronchoconstrictor effect of bradykinin was determined after intravenous administration in rats

| SMILES | inhibition in vivo at 100 mg/kg (Rattus norvegicus [1]) [%] | ED50 (Rattus norvegicus [1]) [mg/kg] | ED50 (Rattus norvegicus [4]) [mg/kg] | ED50 (Rattus norvegicus [5]) [mg/kg] | also measured |
| --- | --- | --- | --- | --- | --- |
| COc1cccc(-c2nc(=O)n(C(C)C)c3cc4c(cc23)OCO4)c1 | 12 |  |  |  |  |
| CC(C)n1c(=O)nc(-c2ccccc2)c2cc3c(cc21)OCO3 |  | 7 | 3 | 8 | minimal effective dose (Rattus norvegicus [2]): 50 mg/kg; ED50 (Rattus norvegicus [3]): 9 mg/kg; ED50 (Rattus norvegicus [6]): 0.012 mg/kg |
| CCCCC1C(=O)N(c2ccccc2)N(c2ccccc2)C1=O [PHENYLBUTAZONE] |  | 25 | 5 | 25 | ED50 (Rattus norvegicus [3]): 30 mg/kg; minimal effective dose (Rattus norvegicus [7]): 9 mg/kg |
| Cc1ccc(-c2nc(=O)n(C(C)C)c3cc4c(cc23)OCO4)cc1 | 22 |  |  |  |  |
| CC(C)n1c(=O)nc(-c2cccc(F)c2)c2cc3c(cc21)OCO3 |  | 9 | 9 | 9 | minimal effective dose (Rattus norvegicus [2]): 11 mg/kg; ED50 (Rattus norvegicus [3]): 14 mg/kg; ED50 (Rattus norvegicus [8]): 0.05 mg/kg |
| Cc1ccc2c(-c3ccccc3)nc(=O)n(C(C)C)c2c1 [PROQUAZONE] |  | 5 | 1 | 5 | ED50 (Rattus norvegicus [3]): 6 mg/kg; minimal effective dose (Rattus norvegicus [7]): 1 mg/kg |
| CC(C)c1ccc(-c2nc(=S)n(C(C)C)c3cc4c(cc23)OCO4)cc1 | 10 |  |  |  |  |
| CC(C)n1c(=S)nc(-c2ccccc2)c2cc3c(cc21)OCO3 |  | 7 | 6 | 7 | ED50 (Rattus norvegicus [6]): 0.047 mg/kg |
| COc1ccc2c(c1)c(CC(=O)O)c(C)n2C(=O)c1ccc(Cl)cc1 [INDOMETHACIN] |  | 5 | 0.1 | 5 | ED50 (Rattus norvegicus [3]): 6 mg/kg; minimal effective dose (Rattus norvegicus [7]): 4 mg/kg |
| CC(C)n1c(=O)nc(-c2cccc([N+](=O)[O-])c2)c2cc3c(cc21)OCO3 | 28 |  |  |  |  |
| CC(C)n1c(=S)nc(-c2cccc(F)c2)c2cc3c(cc21)OCO3 | 36 |  |  |  |  |
| CC(C)n1c(=O)nc(-c2ccccc2[N+](=O)[O-])c2cc3c(cc21)OCO3 |  | 39 |  |  |  |
| CC(C)n1c(=O)nc(-c2ccc3c(c2)OCO3)c2cc3c(cc21)OCO3 | 21 |  |  |  |  |
| CC(C)n1c(=S)nc(-c2ccc(F)cc2)c2cc3c(cc21)OCO3 | 49 |  |  |  |  |
| CC(C)n1c(=O)nc(-c2ccc(Cl)c(Cl)c2)c2cc3c(cc21)OCO3 | 30 |  |  |  |  |
| CC(C)n1c(=O)nc(-c2ccc(OCc3ccccc3)cc2)c2cc3c(cc21)OCO3 | 17 |  |  |  |  |
| CC(C)n1c(=O)nc(-c2ccc(C(=O)O)cc2)c2cc3c(cc21)OCO3 | 33 |  |  |  |  |
| CC(C)n1c(=S)nc(-c2cccc([N+](=O)[O-])c2)c2cc3c(cc21)OCO3 | 0 |  |  |  |  |
| Cc1ccccc1C1NC(=O)N(C(C)C)c2cc3c(cc21)OCO3 (stereo unspecified) |  | 50 |  |  |  |
| Cc1ccccc1-c1nc(=O)n(C(C)C)c2cc3c(cc12)OCO3 |  | 65 |  |  |  |
| CC(C)n1c(=O)nc(-c2ccc(F)cc2)c2cc3c(cc21)OCO3 |  | 8 | 6 | 8 | minimal effective dose (Rattus norvegicus [2]): 4 mg/kg; ED50 (Rattus norvegicus [3]): 20 mg/kg; ED50 (Rattus norvegicus [6]): 0.17 mg/kg |
